Among the data in the RNAGym collection of RNA variant scans (doi:10.1002/anie.201605470) are self-cleavage values, retold here.

B1: Osa-1-4 twister ribozyme (parent)
chain: CCGCCUAACACUGCCAAUGCCGGUCCCAAGCCCGGAUAAAAGUGGAGGGGGCGG

The variants in this data set derive from B1. In words: self-cleavage, relative activity (ratio to wild type); higher = more cleavage; co-transcriptional. The procedure, abridged:
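A DNA template was synthesised for a 54-nucleotide twister ribozyme from Oryza sativa, with 97 % wild-type base and 1 % of each other base at each of the 48 positions downstream of the cleavage site. The ribozyme cleaved itself co-transcriptionally during 2 h of in vitro transcription at 37 °C. Reverse transcription with a template-switching oligonucleotide, PCR amplification and deep sequencing followed, and cleavage status came from reads with or without upstream sequence. Relative activity is the fraction cleaved normalised to wild type.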
Regarding G30U G42A, the self-cleavage amounted to 0.04.
With G30U G42C the figure was 0.03; with G30U G42U, 0.02.
With C31A G49A the figure was 0.02.
With C31A G49C the figure was 0.01.
C31A G49U: the self-cleavage is 0.02.
With C31A G44A the figure was 0.04; with C31A G44C, 0.03.
As to C31A G44U, the self-cleavage turned out to be 0.03.
Consider C31U C32U, for which the self-cleavage was determined as 0.09.
Take C31U C32G: the self-cleavage worked out at 0.08.
With C31U C32A the figure was 0.05; with G30C U24G, 0.01.
For the variant G30C U24A, the self-cleavage is 0.03.
With G30C U24C the figure was 0.04; with C31G G44U, 0.05; with C31G G44A, 0.08.
On to C31G G44C, for which the self-cleavage came out at 0.07.
With C31G G19U the figure was 0.05; with C31G G19C, 0.02; with C31G G19A, 0.08.
With G30U G50A the figure was 0.03; with G30U G50U, 0.05; with G30U G50C, 0.05.
To C31A U43A belongs 0.03; to C31A U43G, 0.04; to C31A U43C, 0.03.
In the case of G30C U12C, the self-cleavage was 0.03.
Take G30C U12G: the self-cleavage came out at 0.1.
As to G30C U12A, the self-cleavage was 0.06.
To C31G G42A belongs 0.1.
With C31G G42C the figure was 0.05; with C31G G42U, 0.02; with G30C G44U, 0.04.
For G30C G44C, the self-cleavage amounted to 0.04.
With G30C G44A the figure was 0.03; with C31A G22U, 0.04; with C31A G22C, 0.02.
For the variant C31A G22A, the self-cleavage turned out to be 0.04.
With C31U G42C the figure was 0.07; with C31U G42U, 0.03.
In the case of C31U G42A, the self-cleavage is 0.09.
To C31A G42C belongs 0.02; to C31A G42U, 0.01; to C31A G42A, 0.03.
With C31A U37G the figure was 0.05; with C31A U37A, 0.03.
For C31A U37C, the self-cleavage amounted to 0.04.
To G30U G35C belongs 0.03; to G30U G35A, 0.04.
To G30U G35U belongs 0.04; to C31G U12A, 0.08.
With C31G U12G the figure was 0.05; with C31G U12C, 0.06.
With C31G U24A, the self-cleavage was 0.04.
With C31G U24C the figure was 0.03; with C31G U24G, 0.02.
For G30C G51A, the self-cleavage came out at 0.05.
On to G30C G51C, for which the self-cleavage stood at 0.03.
Consider G30C G51U, for which the self-cleavage is 0.03.
Regarding G30U U24A, the self-cleavage was 0.02.
With G30U U24C the figure was 0.02; with G30U U24G, 0.01; with C31A G19C, 0.02.
With C31A G19A the figure was 0.04; with C31A G19U, 0.02.
With G30A U37A the figure was 0.03.
For G30A U37G, the self-cleavage was determined as 0.05.
For the variant G30A U37C, the self-cleavage was 0.03.
To C31U G23C belongs 0.04; to C31U G23U, 0.04.
To C31U G23A belongs 0.07; to G30U G47C, 0.01.
To G30U G47U belongs 0.03; to G30U G47A, 0.03.
Take G30C G49A: the self-cleavage worked out at 0.02.
In the case of G30C G49U, the self-cleavage came to 0.02.
As for G30C G49C, the self-cleavage came to 0.02.
With C31G C52U the figure was 0.12.
With C31G C52G the figure was 0.15; with C31G C52A, 0.1; with C31U G35U, 0.85.
With C31U G35A the figure was 0.87; with C31U G35C, 0.14; with C31G G45U, 0.03.
Take C31G G45A: the self-cleavage came to 0.04.
With C31G G45C the figure was 0.03; with G30A G53C, 0.03; with G30A G53U, 0.04.
With G30A G53A, the self-cleavage was determined as 0.03.
To C31A G47U belongs 0.02.
With C31A G47C the figure was 0.02.
As for C31A G47A, the self-cleavage came to 0.02.
With C31A G51C the figure was 0.02.
For the variant C31A G51A, the self-cleavage is 0.04.
To C31A G51U belongs 0.04; to G30A U24G, 0.01; to G30A U24C, 0.03.
With G30A U24A the figure was 0.03.
To G30U G48U belongs 0.02; to G30U G48A, 0.02; to G30U G48C, 0.02.
Consider G30U U12G, for which the self-cleavage is 0.03.
G30U U12A: the self-cleavage stood at 0.03.
To G30U U12C belongs 0.03.
With C31G G30A the figure was 0.04.
To C31G G30C belongs 0.03; to C31G G30U, 0.04; to G30C G54A, 0.05.
With G30C G54C, the self-cleavage amounted to 0.04.
To G30C G54U belongs 0.05; to C31G C32A, 0.02.
With C31G C32U the figure was 0.04; with C31G C32G, 0.1.
To C31G G49A belongs 0.05; to C31G G49U, 0.03; to C31G G49C, 0.03.
For C31A G35U, the self-cleavage amounted to 0.05.
To C31A G35C belongs 0.03; to C31A G35A, 0.05; to C31G U18C, 0.13.
To C31G U18A belongs 0.1; to C31G U18G, 0.15; to C31A C32A, 0.04.
To C31A C32G belongs 0.02; to C31A C32U, 0.01.
Take G30U U37A: the self-cleavage was determined as 0.02.
With G30U U37G, the self-cleavage was found to be 0.04.
On to G30U U37C, for which the self-cleavage amounted to 0.04.
With G30U G51C the figure was 0.03; with G30U G51A, 0.05.
Take G30U G51U: the self-cleavage is 0.03.
To G30U G45C belongs 0.02.
To G30U G45A belongs 0.03; to G30U G45U, 0.02.
With C31G G47A the figure was 0.04; with C31G G47U, 0.04.
For the variant C31G G47C, the self-cleavage was 0.03.
To G30U U18C belongs 0.04; to G30U U18A, 0.03.
With G30U U18G the figure was 0.04; with G30C U37G, 0.05.
With G30C U37C the figure was 0.04; with G30C U37A, 0.03.
Take G30A G49C: the self-cleavage came to 0.02.
To G30A G49U belongs 0.03.
With G30A G50C the figure was 0.04; with G30A G50A, 0.04; with G30A G50U, 0.04.
To G30C G47U belongs 0.03; to G30C G47A, 0.03; to G30C G47C, 0.02.
C31A G13C: the self-cleavage came to 0.01.
With C31A G13A the figure was 0.01.
C31A G13U: the self-cleavage was found to be 0.02.
With C31A U18A the figure was 0.04.
To C31A U18G belongs 0.05; to C31A U18C, 0.04; to C31A C52G, 0.05.
To C31A C52U belongs 0.05; to C31A C52A, 0.05; to C31G G50C, 0.07.
Consider C31G G50U, for which the self-cleavage is 0.06.
With C31G G50A, the self-cleavage was 0.11.
Turning to C31G C9G, the self-cleavage was found to be 0.23.
Turning to C31G C9A, the self-cleavage was 0.03.
As for C31G C9U, the self-cleavage was determined as 0.06.
